This is a sample that favours compounds with a hit; in the whole collection about 1.9% have one here.
MT stabilizer – stabilizes microtubules in HeLa cells. HeLa tubulin immunostaining HCS, 24 h; share of cells brighter than vehicle mean+2SD. % tubulin-high responders, % at 10 µM. actives 0.83% (n = 200,000). AID 2205;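 active = plate Z-score above 3 for both tubulin-high and condensed-nucleus cell shares, with cell loss under 80%, at 10 µM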;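 also: anti alpha tubulin signal scored within the nucleus-defined area of each cell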
bCat nuc transl – alters nuclear translocation of beta-catenin in HeLa cells; immunofluorescence imaging; AID 1665; nuclear translocation activity, % at 5 µM; actives 0.3% (n = 190,000);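 active = nuclear translocation activity above 50% at 5 µM, with a well cell count of 50 or more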;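 also: per-cell ratio of nuclear to cytoplasmic median beta-catenin stain intensity; plate controls were DMSO negative control for no effect and GSK-3 inhibitor IX positive control for full effect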
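Read-out: Nuclear/cytoplasmic beta-catenin signal ratio, % activation | Assay system: Human HeLa cell line | Times: 24 h compound exposure at 37°C, 5% CO2 | Signal: Fluorescence imaging of beta-catenin antibody stain plus DAPI | Dosing: 5 µM primary, 0.02–20 µM confirmation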
ROMK mod – modulates human ROMK potassium channel activity | actives 2% (n = 130,000) | B-score at 10 µM | AID 1918 | P48048 | Tet-inducible ROMK, thallium flux fluorescence; actives lie on both sides;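 active = signal ratio slope over the read window, or its plate-corrected B-score, at least 3 SD from the plate mean, either direction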;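 also: B-score of the F/F0 ratio slope over 7 to 12 s after thallium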
Target sequence (P48048 whole entry, looked up): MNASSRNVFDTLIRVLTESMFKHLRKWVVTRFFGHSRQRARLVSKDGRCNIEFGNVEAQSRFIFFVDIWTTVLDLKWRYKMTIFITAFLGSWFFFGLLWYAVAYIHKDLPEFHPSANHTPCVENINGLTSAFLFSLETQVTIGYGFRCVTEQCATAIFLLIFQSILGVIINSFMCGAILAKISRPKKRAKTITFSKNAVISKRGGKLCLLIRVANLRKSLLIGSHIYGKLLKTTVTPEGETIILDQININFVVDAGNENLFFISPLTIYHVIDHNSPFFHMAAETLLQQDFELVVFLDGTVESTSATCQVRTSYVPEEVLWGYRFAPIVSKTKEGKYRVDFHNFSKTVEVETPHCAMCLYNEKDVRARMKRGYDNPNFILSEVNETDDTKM
The depositor's hits bear a star; . = no result shown.

SMILES | MT stabilizer | bCat nuc transl | ROMK mod
COC(=O)c1sccc1NC(=S)N1CCN(c2cccc(C)c2C)CC1 | 15* | -1 | 0.43
O=C(CSc1ncnc2c1cnn2CCO)Nc1cccc(C(F)(F)F)c1 | 8 | . | -0.45
O=C(CSc1nc(-c2ccco2)cc(C(F)(F)F)n1)NC1CCCC1 | 4 | . | .
COc1ccc2c(c1)C(=O)N(c1ccccc1C)C(=O)C2(C)C | 19* | 0 | 0.071
CCOc1ccc(/C=C/C(O)=C2/C(=O)N(C)C3(C)CC2c2ccccc2O3)cc1OC (centres undefined) | 15* | 44 | 1.3
O=C(Cn1nnc2ccccc2c1=O)NCCc1ccc(F)cc1 | 1 | 1 | 0.11
O=[N+]([O-])c1ccc(NC(=S)N2CCc3ccccc3C2)cc1 | 6 | -2 | -1.8
C(=C\c1ccccc1)/CSc1nnc(-c2ccccc2)n1Cc1ccco1 | 23* | 141* | .
CSC(=S)N/N=C(\C)c1ccc(Br)cc1 | 2 | -1 | 3.1*
CCN(CC(=O)Nc1ccc(C(C)=O)cc1)CC(=O)Nc1ccccc1C(F)(F)F | 2 | 0 | -0.43
COc1ccc(S(=O)(=O)Nc2ccccc2C)cc1 | 35 | -7 | 1.3
C[C@H](N=C1NS(=O)(=O)c2ccccc21)C(=O)OCc1cc([N+](=O)[O-])cc2c1OCOC2 | . | -2 | .
COc1ccccc1N1CCN(C(=O)c2c(-c3ccccc3)noc2C)CC1 | 28* | 126* | .
O=S(=O)(c1ccc(OCC2CO2)cc1)c1ccc(OCC2CO2)cc1 (centres undefined) | 5 | 0 | -0.018
CCCCCCCC(=O)NC(Nc1ccc(S(N)(=O)=O)cc1)C(Cl)(Cl)Cl (centres undefined) | 2 | -2 | .
Cc1cc(NC(=O)CSc2nncn2-c2ccccc2)no1 | 3 | 1 | 0.79
C=CCn1c(COc2ccccc2)nnc1SCc1ccc(C#N)cc1 | 3 | -3 | .
COc1cc(SC)ccc1C(=O)N1CCN(c2ccccc2OC)CC1 | 23* | 50* | 0.69
Cc1c(NC(=O)/C=C/c2ccc(S(=O)(=O)N3CCOCC3)cc2)c(=O)n(-c2ccccc2)n1C | 4 | -2 | -1.2
CCOc1ccc2ncc(S(=O)(=O)c3ccccc3)c(N3CCN(c4ccc(OC)cc4)CC3)c2c1 | 2 | . | .
O=C(Nc1ccc(Br)cn1)c1cccc2c1-c1ccccc1C2=O | 36* | 1 | 0.84
CCOC(=O)CN(C(=O)CNC(=O)c1cccs1)C(C(=O)NC1CCCC1)c1cccnc1 (centres undefined) | 2 | -3 | -0.22
N#C/C(=C\c1ccc(F)cc1)c1n[nH]c(Cn2cncn2)n1 | 2 | 3 | -1.1
CC(C)CCNC(=O)c1csc2c1CCCCC2 | 2 | -1 | -0.58
O=C(NCC(c1cccs1)N1CCOCC1)c1ccc(Cl)s1 (centres undefined) | 54* | . | -0.13
SMILES | MT stabilizer | bCat nuc transl | ROMK mod
Cc1onc(-c2ccccc2)c1C(=O)Nc1sc2c(c1C#N)CCC(C)C2 (centres undefined) | 27* | 0 | 0.38
O=S(=O)(Nc1cccc(-c2nnco2)c1)c1ccc(F)cc1F | . | -4 | .
CCOC(=O)C1=C2NC(=O)c3ccccc3N2C(=O)C1 | 3 | 0 | 0.29
CN(C)c1ccc(/C=N\NC(=O)c2ccc(Cn3cc(Cl)cn3)cc2)cc1 | 29* | -3 | 1.2
Cc1nnc(SCC(=O)c2ccc(Cl)cc2)s1 | 4 | 0 | .
Cc1cc(C=NCCO)c(C)n1-c1cc(Cl)ccc1Cl | 5 | 0 | .
COc1ccc(NCC(=O)n2c(C)c(C)c3ccccc32)cc1 | 20* | 41 | 1.8
N#CC1=C(N)Oc2cc(O)ccc2C1c1cccnc1 (centres undefined) | 2 | -4 | -0.86
N=C1C(c2ccccc2)=C(O)CN1c1cccc(S(=O)(=O)N2CCCCC2)c1 | . | 1 | .
O=c1cc(-c2ccc(O)cc2)oc2ccccc12 | 4 | 0 | 0.98
CC(C)(CN1CCN(Cc2ccccc2)CC1)NS(=O)(=O)c1ccc(Cl)cc1 | . | 0 | .
O=C(NC1=NCCS1)C12CC3CC(C1)CC(C(=O)NC1=NCCS1)(C3)C2 | 4 | . | 0.21
N=c1c2c(-c3ccccc3)c(-c3ccccc3)n(Cc3ccccc3)c2ncn1CCO | 3 | -1 | .
CCCCC(=O)N(CCOC)c1nnc(-c2ccccc2C)s1 | 2 | 0 | -0.63
O=C(NCCOc1ccccc1Cl)C(=O)c1c[nH]c2ccccc12 | 3 | 0 | 0.34
CCn1c(COc2cccc3cccnc23)nnc1SC(F)F | 4 | -4 | 0.0098
c1ccc(N2CCN(c3nnnn3-c3ccccc3)CC2)cc1 | 2 | 0 | -0.84
Cc1cc(C)n(-c2nc(NCCCN(C)C)c3c4c(sc3n2)CCCC4)n1 | . | -1 | -2.8
CCOC(=O)N/N=C/c1cc(C)n(-c2cccc3ccccc23)c1C | 21* | 9 | .
O=C(Nc1ccccc1N1CCOCC1)c1cccnc1Cl | 3 | 0 | 0.14
